Common to all, as to assay type: functional
The test system of assay [1] is Rattus norvegicus. The assay can be described thus: Antiinflammatory activity against carrageenan-induced paw oedema in Albino rat at 50 mg/kg, po after 3 hrs. In a few lines: (§1)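 Oral dosing. Paw volume was read by plethysmometer immediately after and 3 h after the irritant injection, and the volume difference was taken as oedema. Percent inhibition of oedema was calculated for treated groups against the control group, with a standard-drug group included.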
(In general: The carrageenan paw model is a standard test of acute inflammation.)

Assay [2] concerns Mus musculus. The assay can be described thus: Analgesic activity against phenylquinone-induced in Swiss mouse assessed as effect on writhings at 50 mg/kg, po after 20 mins. The essentials: (§2)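 Female Swiss mice (15–20 g) screened the day before by intraperitoneal 0.2 cm³ of 0.02% aqueous phenylquinone, with writhes counted over 20 min. Mice with more than 10 writhes were used next day in groups of five. They were given the oral dose (25, 50 or 100 mg/kg) 15 min before the phenylquinone challenge, and writhing was recorded.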

Assay [3] deals with Rattus norvegicus. Briefly: Antiinflammatory activity against carrageenan-induced paw oedema in Albino rat at 100 mg/kg, po after 3 hrs. The essentials:
as §1

For assay [4], the system named is Mus musculus. The assay can be described thus: Analgesic activity against phenylquinone-induced in Swiss mouse assessed as effect on writhings at 100 mg/kg, po after 20 mins. In a few lines: as §2
The subject of assay [5] is Mus musculus. The assay can be described thus: Analgesic activity against phenylquinone-induced in Swiss mouse assessed as effect on writhings at 75 mg/kg, po after 20 mins. (In general: An intraperitoneal irritant provokes the stretching counted in writhing tests.)
Assay [6] deals with Mus musculus. Briefly: Analgesic activity against phenylquinone-induced in Swiss mouse assessed as effect on writhings at 25 mg/kg, po after 20 mins. In a few lines:
as §2

Consider `CC1(C)CC(C)(O)N(Cc2ccco2)C(=S)N1` (stereo not given), for which the Activity in assay [1] is on record as 10.3%; in assay [2] it was 15%.

Turning to `CC1(C)CC(C)(O)N(CCCN2CCCC2=O)C(=S)N1` (stereo not given), the figures for the Activity in assay [3] and in assay [4] were 40.3% and 34%, respectively.

`CC1=CC(C)(C)NC(=S)N1c1ccccc1C#N`: the Activity in assay [3] came out at 0%; in assay [4] it was 25%; in assay [2], 0%.

For `CC1=CC(C)(C)NC(=S)N1CCCC1OCC2(CO1)COC(CCCN1C(=S)NC(C)(C)C=C1C)OC2` (stereo not given), the Activity in assay [3] amounted to 31.8%; in assay [4], 75%; in assay [2], 25%.

Consider `CC1CC(O)N(CCCN2CCN(CCCN3C(=S)NC(C)CC3O)CC2)C(=S)N1` (stereo not given), for which the Activity turned out to be 38.6% in assay [1] and 40% in assay [2].

With `CC1CC(O)N(CCCC2OCC3(CO2)COC(CCCN2C(=S)NC(C)CC2O)OC3)C(=S)N1` (stereo not given), the Activity in assay [3] and in assay [4] was 0% each time.

With `CC1=CC(C)(C)NC(=S)N1Cc1ccco1`, the Activity is 15.1% in assay [1] and 8.5% in assay [2].

With `CC1(C)CC(C)(O)N(CCc2c[nH]cn2)C(=S)N1` (stereo not given), the Activity in assay [3] is listed as 65%; in assay [4] it was 100%; in assay [2], 25%; in assay [5], 50%; in assay [6] it was 12.5%.

Take `CC1(C)CC(C)(O)N(CCCn2ccnc2)C(=S)N1` (stereo not given): the Activity stood at 35% in assay [3], 50% in assay [4] and 25% in assay [2].

On to `CC1=CC(C)(C)NC(=S)N1c1n[nH]c(N2C(=S)NC(C)(C)C=C2C)n1`, for which the Activity in assay [3] and in assay [4] was 0% in each case.

With `CC1CC(O)N(CCCN2CCCC2=O)C(=S)N1` (stereo not given), the Activity in assay [1] worked out at 36.3%; in assay [2], 50%.

Regarding `CC1=CC(C)(C)NC(=S)N1CCCn1ccnc1`, the Activity in assay [1] came out at 32.5%; in assay [2] it was 40%.

In the case of `CC1(C)CC(C)(O)N(CCCN2CCN(CCCN3C(=S)NC(C)(C)CC3(C)O)CC2)C(=S)N1` (stereo not given), the Activity is 31.6% in assay [1] and 10% in assay [2].

As to `CC(C)Cc1ccc(C(C)C(=O)O)cc1` (stereo not given) [IBUPROFEN], the Activity came out at 66.8% in assay [3], 75% in assay [4] and 50% in assay [2].

The values above are taken from ChEMBL document CHEMBL1147924, “One pot synthesis of pyrimidine and bispyrimidine derivatives and their evaluation for anti-inflammatory and analgesic activities” (2007).
